One experiment relates to Human betaherpesvirus 5. Description: Antiviral activity against human cytomegalovirus (HCMV) in plaque reduction assay. Format: functional, organism-based. The method, boiled down: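 HFF cells infected with roughly 100 pfu HCMV Towne per cm2; after adsorption, drug in growth medium at four to eight concentrations in duplicate wells; 7 days at 37 °C, crystal violet staining, microscopic plaque counts as percent reduction versus no-drug control. IC50 by regression on log concentration; average of duplicate experiments.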
Background: Plaque reduction counts the foci of infection that form in a cell layer.

For another experiment, the system named is HFF. Description: Inhibition against human foreskin fibroblast (HFF) in a visual assay at time of plaque enumeration. The experiment is classed as functional, cell-based. The essentials: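 Stationary uninfected HFF cells, grown in MEM with 10% fetal bovine serum, inspected microscopically for cytotoxicity, scored visually when plaques were counted in the HCMV plaque assay.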

The test system of another experiment is Human alphaherpesvirus 1. Description: Antiviral activity against herpes simplex virus type 1 (HSV-1) by ELISA test. The experiment is classed as functional, organism-based. The essentials: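 BSC-1 cells (10 000/well) in MEM(E) plus 10% calf serum, incubated overnight at 37 °C, then drug in quadruplicate plus HSV-1 KOS at 100 pfu/well; 3 days at 37 °C; HRP-conjugated rabbit anti-HSV-1 antibody, TMB substrate, absorbance at 450 and 570 nm. Percent reduction versus virus-only control; IC50 by regression on log concentration.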
Background: An ELISA detects its analyte on a solid surface through an enzyme-linked reagent.

The next experiment has as its system L1210. Description: Antiproliferative activity against murine L1210 cells. The experiment is classed as functional, cell-based. As to conditions: Mus musculus. The method, boiled down: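 Murine L1210 leukemia cells in Fischer's medium with 10% heat-inactivated horse serum; cells counted at 0, 24, 48, 72, 96 h with compound; growth rate from slope of semilog cell number vs time, as percent of control (doubling time 12 h). IC50 = concentration halving growth rate; average of two or three experiments.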

For a further experiment, the system named is KB. The experiment in a line: Antiproliferative activity against KB cell. Conditions: Homo sapiens. The experiment is classed as functional, cell-based. The method, boiled down:
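KB cells seeded at 3000-5000/well, compound added after overnight culture at 37 °C in quadruplicate at six to eight concentrations; 48 h incubation (about two population doublings) in CO2 incubator; ethanol fixation, 0.1% crystal violet stain, eluted dye read at 570 nm. IC50 from linear regression of percent inhibition against log concentration.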

By IC50 is commonly meant the concentration needed to halve the response being measured. Read a low IC50 as greater potency in that assay.

As to `c1ccc(CSc2nc3cnsc3[nH]2)cc1`, the IC50 in the experiment with Human betaherpesvirus 5 is 21 µM; with HFF, 14 µM; in the experiment on Human alphaherpesvirus 1, 15 µM; in the experiment with L1210, 0.3 µM; in the experiment with KB it was 0.2 µM.

Take `Cc1nsc2c1nc(SCc1ccccc1)n2[C@@H]1O[C@H](CO)[C@@H](O)[C@H]1O`: the IC50 in the experiment on Human betaherpesvirus 5, with HFF, with Human alphaherpesvirus 1, in the experiment on L1210 and in the experiment on KB was above 100 µM each time.

Regarding `Cc1nsc2c1ncn2[C@@H]1O[C@H](CO)[C@@H](O)[C@@H]1O`, the IC50 in the experiment on Human betaherpesvirus 5, in the experiment with HFF, in the experiment on Human alphaherpesvirus 1, in the experiment on L1210 and in the experiment on KB was above 100 µM throughout.

Take `CSc1nc2sncc2n1[C@@H]1O[C@H](CO)[C@@H](O)[C@H]1O`: the IC50 in the experiment on Human betaherpesvirus 5 amounted to 32 µM; in the experiment with HFF it was 21 µM; in the experiment with Human alphaherpesvirus 1, 20 µM; in the experiment with L1210, 8.6 µM; in the experiment on KB, 15 µM.

Take `CSc1nc2c(C)nsc2n1[C@@H]1O[C@H](CO)[C@@H](O)[C@H]1O`: the IC50 in the experiment on Human betaherpesvirus 5, in the experiment with HFF, in the experiment on Human alphaherpesvirus 1, with L1210 and with KB was above 100 µM each time.

As to `CSc1nc2cnsc2n1[C@@H]1O[C@H](CO)[C@@H](O)[C@H]1O`, the IC50 with Human betaherpesvirus 5, in the experiment on HFF, in the experiment on Human alphaherpesvirus 1, in the experiment on L1210 and in the experiment on KB was above 100 µM throughout.

For `CSc1nc2sncc2n1[C@@H]1O[C@H](CO)[C@@H](O)[C@@H]1O`, the 50% inhibitory concentration (IC50) in the experiment on Human betaherpesvirus 5 was determined as 32 µM; in the experiment with HFF, 21 µM; with Human alphaherpesvirus 1, 25 µM; in the experiment on L1210, 11 µM; in the experiment with KB it was 15 µM.

In the case of `CSc1nc2c(C)nsc2n1[C@@H]1O[C@H](CO)[C@@H](O)[C@@H]1O`, the IC50 in the experiment on Human betaherpesvirus 5, in the experiment with HFF, in the experiment on Human alphaherpesvirus 1, in the experiment with L1210 and in the experiment with KB was above 100 µM in each case.

For `Cc1nsc2c1nc(SCc1ccccc1)n2[C@@H]1O[C@H](CO)[C@@H](O)[C@@H]1O`, the 50% inhibitory concentration (IC50) with Human betaherpesvirus 5, in the experiment on HFF, with Human alphaherpesvirus 1, with L1210 and with KB was above 100 µM each time.

Regarding `CSc1nc2cnsc2n1[C@@H]1O[C@H](CO)[C@@H](O)[C@@H]1O`, the IC50 in the experiment with Human betaherpesvirus 5 was above 100 µM; in the experiment with HFF, above 100 µM; with Human alphaherpesvirus 1 it was 100 µM; in the experiment on L1210, above 100 µM; with KB it was above 100 µM.

Regarding `Cc1nsc2c1ncn2[C@@H]1O[C@H](CO)[C@@H](O)[C@H]1O`, the IC50 in the experiment on Human betaherpesvirus 5 is above 100 µM; in the experiment with HFF, 150 µM; in the experiment with Human alphaherpesvirus 1, above 100 µM; in the experiment on L1210, 10 µM; with KB, 90 µM.

Consider `CSc1nc2sncc2n1[C@H]1C[C@H](O)[C@@H](CO)O1`, for which the IC50 in the experiment with Human betaherpesvirus 5 is 22 µM; in the experiment on HFF, 15 µM; in the experiment with Human alphaherpesvirus 1, 10 µM; in the experiment on L1210 it was 20 µM; in the experiment with KB, 6 µM.

As for `OC[C@H]1O[C@@H](n2c(SCc3ccccc3)nc3sncc32)C[C@@H]1O`, the IC50 was 3.2 µM with Human betaherpesvirus 5; 2.1 µM in the experiment with HFF; 15 µM with Human alphaherpesvirus 1; 2.2 µM in the experiment on L1210; 3 µM with KB.

Turning to `CSc1nc2snc(C)c2n1[C@H]1C[C@H](O)[C@@H](CO)O1`, the concentration for half-maximal inhibition (IC50) in the experiment with Human betaherpesvirus 5 was found to be 32 µM; in the experiment with HFF, 32 µM; with Human alphaherpesvirus 1, 60 µM; with L1210 it was 33 µM; in the experiment on KB it was 30 µM.

As to `CSc1nc2c(C)nsc2n1[C@H]1C[C@H](O)[C@@H](CO)O1`, the IC50 in the experiment with Human betaherpesvirus 5, with HFF, with Human alphaherpesvirus 1, with L1210 and in the experiment on KB was above 100 µM in each case.

On to `CSc1nc2cnsc2n1[C@H]1C[C@H](O)[C@@H](CO)O1`, for which the IC50 in the experiment on Human betaherpesvirus 5, in the experiment on HFF, with Human alphaherpesvirus 1, with L1210 and in the experiment on KB was above 100 µM in each case.

As for `Cc1nsc2ncn([C@H]3C[C@H](O)[C@@H](CO)O3)c12`, the IC50 in the experiment on Human betaherpesvirus 5 was above 100 µM; with HFF, above 100 µM; with Human alphaherpesvirus 1, above 100 µM; in the experiment on L1210 it was 78 µM; in the experiment with KB, above 100 µM.

In the case of `OC[C@H]1O[C@@H](n2c(SCc3ccccc3)nc3cnsc32)C[C@@H]1O`, the IC50 in the experiment with Human betaherpesvirus 5 is above 100 µM; in the experiment on HFF, above 100 µM; in the experiment on Human alphaherpesvirus 1, above 100 µM; in the experiment with L1210 it was 8 µM; in the experiment with KB, above 100 µM.

Turning to `Cc1nsc2c1nc(SCc1ccccc1)n2[C@H]1C[C@H](O)[C@@H](CO)O1`, the IC50 in the experiment with Human betaherpesvirus 5, in the experiment on HFF, with Human alphaherpesvirus 1, in the experiment on L1210 and in the experiment on KB was above 100 µM throughout.

In the case of `Cc1nsc2c1ncn2[C@H]1C[C@H](O)[C@@H](CO)O1`, the IC50 in the experiment with Human betaherpesvirus 5, with HFF, in the experiment with Human alphaherpesvirus 1, in the experiment with L1210 and in the experiment with KB was above 100 µM in each case.

As to `Cc1nsc2[nH]c(SCc3ccccc3)nc12`, the IC50 turned out to be 21 µM in the experiment with Human betaherpesvirus 5; 10 µM in the experiment on HFF; 45 µM in the experiment with Human alphaherpesvirus 1; 7 µM with L1210; 9 µM with KB.

On to `Cc1nsc2[nH]cnc12`, for which the IC50 stood at 32 µM with Human betaherpesvirus 5; 32 µM in the experiment with HFF; 45 µM in the experiment with Human alphaherpesvirus 1; 17 µM with L1210; 20 µM in the experiment on KB.

As for `CSc1nc2cnsc2[nH]1`, the half-inhibitory concentration (IC50) in the experiment on Human betaherpesvirus 5 turned out to be 32 µM; with HFF, 32 µM; in the experiment on Human alphaherpesvirus 1 it was 45 µM; in the experiment with L1210, 7 µM; with KB, 15 µM.

Regarding `CSc1nc2c(C)nsc2[nH]1`, the IC50 in the experiment with Human betaherpesvirus 5 is 18 µM; with HFF it was 26 µM; in the experiment on Human alphaherpesvirus 1, 60 µM; in the experiment with L1210, 13 µM; with KB it was 60 µM.

Turning to `OC[C@H]1OC(n2c(SCc3ccccc3)nc3cnsc32)[C@@H](O)[C@@H]1O` (stereo not given in full), the 50% inhibitory concentration (IC50) in the experiment with Human betaherpesvirus 5, with HFF, in the experiment on Human alphaherpesvirus 1, with L1210 and in the experiment with KB was above 100 µM throughout.

Consider `OC[C@H]1OC(n2c(SCc3ccccc3)nc3sncc32)[C@@H](O)[C@@H]1O` (stereo not given in full), for which the IC50 with Human betaherpesvirus 5 is 3.2 µM; in the experiment with HFF it was 2.1 µM; in the experiment on Human alphaherpesvirus 1 it was above 100 µM; with L1210, 1.5 µM; in the experiment with KB, 3 µM.

Regarding `Cc1nsc2ncn(C3O[C@H](CO)[C@@H](O)[C@H]3O)c12` (stereo not given in full), the IC50 was 32 µM in the experiment with Human betaherpesvirus 5; 32 µM in the experiment on HFF; 70 µM with Human alphaherpesvirus 1; 100 µM in the experiment with L1210; above 100 µM in the experiment on KB.

For the origin of these results see ChEMBL document CHEMBL1129957, “Synthesis, antiproliferative and antiviral activity of imidazo[4,5-d]isothiazole nucleosides as 5:5 fused analogs of nebularine and 6-methylpurine ribonucleoside” (J Med Chem, 1997).
